From ChEMBL document CHEMBL1147243, “Antitumor agents. 228. five new agarofurans, Reissantins A-E, and cytotoxic principles from Reissantia buchananii” (2003)
Values after ≈ are worked out from the molar mass of the structure shown. Active and inactive are the calls of the source. No cut-off for these calls is given here.

Experiments:
HCT-8 [1] = assay: Cytotoxicity against human HCT8 cells after 3 days by SRB assay; type: functional; conditions: HCT-8, 72 h, read-out: ED50 (the source's name)
Method in brief: (§1)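 Tumour lines kept in RPMI-1640 with 25 mM HEPES, 0.25% sodium bicarbonate, 10% FBS and 100 µg/mL kanamycin. Freshly trypsinized cells were seeded at 1500-7500 per well with compound from DMSO-diluted stock. After 3 days, attached cells were fixed with cold 50% TCA, stained with 0.4% SRB, and the bound dye was solubilized and read at 562 nm. ED50 is the concentration giving 50% growth reduction.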

KB = assay: Cytotoxicity against human KB cells after 3 days by SRB assay; type: functional; conditions: 72 h, read-out: ED50 (the source's name); method in brief: as §1
[2] = Cytotoxicity against human KBVIN cells after 3 days by SRB assay; type: functional; conditions: 72 h, read-out: ED50 (the source's name)
Method in brief: (§2)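 Freshly trypsinized cells from T-25 stock cultures were seeded at 1500-7500 cells/well with compound added from DMSO-diluted stock. The medium was RPMI-1640 with 25 mM HEPES, 0.25% sodium bicarbonate, 10% FBS and 100 µg/mL kanamycin. After 3 days, attached cells were fixed with cold 50% TCA, stained with 0.4% SRB, and the bound dye solubilized and read at 562 nm. ED50 is the concentration giving 50% growth reduction.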

[3] = Cytotoxicity against human U87MG cells after 3 days by SRB assay; type: functional, U-87MG ATCC; conditions: U-87 MG, 72 h, read-out: ED50 (the source's name); method in brief: as §2
PC-3 = assay: Cytotoxicity against human PC3 cells after 3 days by SRB assay; type: functional; conditions: PC-3, 72 h, read-out: ED50 (the source's name); method in brief: as §1
1A9 [4] = assay: Cytotoxicity against human 1A9 cells after 3 days by SRB assay; type: functional; conditions: 1A9, 72 h, read-out: ED50 (the source's name); method in brief: as §1
1A9/ptx-10 [5] = assay: Cytotoxicity against human 1A9/PTX10 cells after 3 days by SRB assay; type: functional; conditions: 1A9/ptx-10, 72 h, read-out: ED50 (the source's name); method in brief: as §1
1A9 [6] = assay: Cytotoxicity against human 1A9 cells after 6 days by SRB assay; type: functional; conditions: 1A9, 144 h, read-out: ED50 (the source's name)
Method in brief: (§3)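 Cells were grown in RPMI-1640 supplemented with 25 mM HEPES, 0.25% sodium bicarbonate, 10% FBS and 100 µg/mL kanamycin. Freshly trypsinized cells were plated at 1500-7500 per well with compound from DMSO-diluted stock over a 6-day assay period. Cells were fixed with cold 50% TCA and stained with 0.4% SRB, and the solubilized dye was read at 562 nm. ED50 is the concentration reducing growth by 50%.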

1A9/ptx-10 [7] = assay: Cytotoxicity against human 1A9/PTX10 cells after 6 days by SRB assay; type: functional; conditions: 1A9/ptx-10, 144 h, read-out: ED50 (the source's name); method in brief: as §3
A549 = assay: Cytotoxicity against human A549 cells after 3 days by SRB assay; type: functional; conditions: A549, 72 h, read-out: ED50 (the source's name); method in brief: as §1
MCF7 = assay: Cytotoxicity against human MCF7 cells after 3 days by SRB assay; type: functional; conditions: MCF7, 72 h, read-out: ED50 (the source's name); method in brief: as §1
KBVIN = assay: Cytotoxicity against human KBVIN cells at 20 ug/ml after 3 days by SRB assay; type: functional, cell-based
U-87MG ATCC = assay: Cytotoxicity against human U87MG cells at 20 ug/ml after 3 days by SRB assay; type: functional, cell-based
HCT-8 [8] = assay: Cytotoxicity against human HCT8 cells at 20 ug/ml after 3 days by SRB assay; type: functional, cell-based
1A9 [9] = assay: Cytotoxicity against human 1A9 cells at 20 ug/ml after 6 days by SRB assay; type: functional, cell-based

## COC(=O)[C@]1(C)CC[C@]2(C)CC[C@]3(C)C4=CC(=O)c5c(cc(O)c(O)c5C)[C@]4(C)CC[C@@]3(C)[C@@H]2C1
HCT-8 [1]
  EC50: 14.1 µg/mL (≈ 29.3 µM)
KB
  EC50: 14.5 µg/mL (≈ 30.2 µM)
[2]
  EC50: 16.6 µg/mL (≈ 34.5 µM)
[3]
  EC50: > 20 µg/mL
PC-3
  EC50: > 20 µg/mL
1A9 [4]
  EC50: 11.7 µg/mL (≈ 24.3 µM)
1A9/ptx-10 [5]
  EC50: 12.4 µg/mL (≈ 25.8 µM)
1A9 [6]
  EC50: 10.7 µg/mL (≈ 22.3 µM)
1A9/ptx-10 [7]
  EC50: 7.1 µg/mL (≈ 14.8 µM)
A549
  EC50: 16.4 µg/mL (≈ 34.1 µM)
MCF7
  EC50: 12.8 µg/mL (≈ 26.6 µM)

## CC1(C)CC[C@]2(C)CC[C@]3(C)C(=CC[C@@H]4[C@@]5(C)CC[C@H](O)C(C)(C)C5C(=O)C[C@]43C)[C@H]2C1 (some centres undefined)
HCT-8 [1]
  EC50: 13.7 µg/mL (≈ 31.1 µM)
KB
  EC50: 13 µg/mL (≈ 29.5 µM)
[2]
  EC50: 14.7 µg/mL (≈ 33.4 µM)
[3]
  EC50: 6.7 µg/mL (≈ 15.2 µM)
PC-3
  EC50: 15.1 µg/mL (≈ 34.3 µM)
1A9 [4]
  EC50: 11.4 µg/mL (≈ 25.9 µM)
1A9/ptx-10 [5]
  EC50: 11 µg/mL (≈ 25 µM)
1A9 [6]
  EC50: 11.3 µg/mL (≈ 25.6 µM)
1A9/ptx-10 [7]
  EC50: 11.2 µg/mL (≈ 25.4 µM)
A549
  EC50: 13.3 µg/mL (≈ 30.2 µM)
MCF7
  EC50: 14.6 µg/mL (≈ 33.1 µM)

## CC[C@H](CC[C@@H](C)[C@H]1CC[C@H]2[C@@H]3CC=C4C[C@@H](O)CC[C@]4(C)[C@H]3CC[C@]12C)C(C)C [BETA-SITOSTEROL]
HCT-8 [1]
  EC50: > 20 µg/mL
KB
  EC50: > 20 µg/mL
[2]
  EC50: > 20 µg/mL
[3]
  EC50: > 20 µg/mL
PC-3
  EC50: > 20 µg/mL
1A9 [4]
  EC50: 16.8 µg/mL (≈ 40.5 µM)
1A9/ptx-10 [5]
  EC50: 20 µg/mL (≈ 48.2 µM)
1A9 [6]
  EC50: 10.6 µg/mL (≈ 25.6 µM)
1A9/ptx-10 [7]
  EC50: 9.5 µg/mL (≈ 22.9 µM)
A549
  EC50: > 20 µg/mL
MCF7
  EC50: > 20 µg/mL

## CC1=C(O)C(=O)C=C2C1=CC=C1[C@@]2(C)CC[C@@]2(C)[C@@H]3C[C@](C)(C(=O)O)CC[C@]3(C)CC[C@]12C [CELASTROL]
HCT-8 [1]
  EC50: 0.23 µg/mL (≈ 0.51 µM)
KB
  EC50: 0.2 µg/mL (≈ 0.444 µM)
[2]
  EC50: 0.34 µg/mL (≈ 0.755 µM)
[3]
  EC50: 0.22 µg/mL (≈ 0.488 µM)
PC-3
  EC50: 0.27 µg/mL (≈ 0.599 µM)
1A9 [4]
  EC50: 0.091 µg/mL (≈ 0.202 µM)
1A9/ptx-10 [5]
  EC50: 0.1 µg/mL (≈ 0.222 µM)
1A9 [6]
  EC50: 0.11 µg/mL (≈ 0.244 µM)
1A9/ptx-10 [7]
  EC50: 0.11 µg/mL (≈ 0.244 µM)
A549
  EC50: 0.25 µg/mL (≈ 0.555 µM)
MCF7
  EC50: 0.21 µg/mL (≈ 0.466 µM)

## CC(=O)O[C@H]1C(=O)[C@@]2(C)[C@H]([C@H](OC(=O)c3ccccc3)[C@]3(O)C[C@H](OC(=O)[C@H](O)[C@@H](NC(=O)c4ccccc4)c4ccccc4)C(C)=C1C3(C)C)[C@]1(OC(C)=O)CO[C@@H]1C[C@@H]2O [PACLITAXEL]
HCT-8 [1]
  EC50: 0.011 µg/mL (≈ 0.0129 µM)
KB
  EC50: 0.001 µg/mL (≈ 0.00117 µM)
1A9 [4]
  EC50: 0.002 µg/mL (≈ 0.00234 µM)
1A9 [6]
  EC50: 0.041 µg/mL (≈ 0.048 µM)
A549
  EC50: 0.005 µg/mL (≈ 0.00586 µM)

## COC(=O)[C@]1(C)CC[C@]2(C)CC[C@]3(C)C4=CC=C5C(=CC(=O)C(O)=C5C)[C@]4(C)CC[C@@]3(C)[C@@H]2C1 [PRISTIMERIN]
HCT-8 [1]
  EC50: 0.15 µg/mL (≈ 0.323 µM)
KB
  EC50: 0.1 µg/mL (≈ 0.215 µM)
[2]
  EC50: 0.29 µg/mL (≈ 0.624 µM)
[3]
  EC50: 0.17 µg/mL (≈ 0.366 µM)
PC-3
  EC50: 0.23 µg/mL (≈ 0.495 µM)
1A9 [4]
  EC50: 0.1 µg/mL (≈ 0.215 µM)
1A9/ptx-10 [5]
  EC50: 0.11 µg/mL (≈ 0.237 µM)
1A9 [6]
  EC50: 0.11 µg/mL (≈ 0.237 µM)
1A9/ptx-10 [7]
  EC50: 0.076 µg/mL (≈ 0.164 µM)
A549
  EC50: 0.31 µg/mL (≈ 0.667 µM)
MCF7
  EC50: 0.14 µg/mL (≈ 0.301 µM)

## CC(=O)O[C@H]1[C@@H]2[C@@H](OC(=O)c3ccc(=O)n(C)c3)[C@@]3(OC2(C)C)[C@@](C)([C@@H](OC(C)=O)CC[C@]3(C)O)[C@H]1OC(=O)c1ccccc1 [REISSANTIN A]
HCT-8 [1]
  EC50: > 20 µg/mL
KB
  EC50: > 20 µg/mL
PC-3
  EC50: > 20 µg/mL
1A9 [4]
  EC50: > 20 µg/mL
1A9/ptx-10 [5]
  EC50: > 20 µg/mL
1A9 [6]
  EC50: > 20 µg/mL
1A9/ptx-10 [7]
  EC50: > 20 µg/mL
KBVIN
  Activity: inactive
U-87MG ATCC
  Activity: inactive
A549
  EC50: > 20 µg/mL
MCF7
  EC50: > 20 µg/mL

## CC(=O)O[C@H]1[C@@H]2[C@@H](OC(=O)c3ccc(=O)n(C)c3)[C@@]3(OC2(C)C)[C@](C)([C@H]1OC(=O)c1ccccc1)[C@@H](OC(C)=O)[C@@H](OC(=O)c1ccccc1)C[C@]3(C)O [REISSANTIN B]
HCT-8 [1]
  EC50: > 20 µg/mL
KB
  EC50: 11.7 µg/mL (≈ 15.7 µM)
[2]
  EC50: 17.1 µg/mL (≈ 22.9 µM)
[3]
  EC50: > 20 µg/mL
PC-3
  EC50: > 20 µg/mL
1A9 [4]
  EC50: 17.1 µg/mL (≈ 22.9 µM)
1A9/ptx-10 [5]
  EC50: > 20 µg/mL
1A9 [6]
  EC50: 13.7 µg/mL (≈ 18.4 µM)
1A9/ptx-10 [7]
  EC50: 15.3 µg/mL (≈ 20.5 µM)
A549
  EC50: 15.3 µg/mL (≈ 20.5 µM)
MCF7
  EC50: > 20 µg/mL

## CC(=O)O[C@H]1CC[C@](C)(O)[C@]23OC(C)(C)[C@H]([C@H](O)[C@H](OC(=O)c4ccccc4)[C@]12C)[C@H]3O [REISSANTIN D]
KB
  EC50: > 20 µg/mL
PC-3
  EC50: > 20 µg/mL
1A9 [4]
  EC50: > 20 µg/mL
1A9/ptx-10 [5]
  EC50: > 20 µg/mL
1A9 [6]
  EC50: > 20 µg/mL
1A9/ptx-10 [7]
  EC50: > 20 µg/mL
HCT-8 [8]
  Activity: inactive
KBVIN
  Activity: inactive
U-87MG ATCC
  Activity: inactive
A549
  EC50: > 20 µg/mL
MCF7
  EC50: 16.2 µg/mL (≈ 36.1 µM)

## CC(=O)O[C@H]1[C@@H]2[C@@H](O)[C@@]3(OC2(C)C)[C@@](C)([C@@H](OC(C)=O)CC[C@]3(C)O)[C@H]1OC(=O)c1ccccc1 [REISSANTIN E]
HCT-8 [1]
  EC50: > 20 µg/mL
KB
  EC50: 14.4 µg/mL (≈ 29.4 µM)
[2]
  EC50: 16.5 µg/mL (≈ 33.6 µM)
PC-3
  EC50: > 20 µg/mL
1A9 [4]
  EC50: > 20 µg/mL
1A9/ptx-10 [5]
  EC50: > 20 µg/mL
1A9/ptx-10 [7]
  EC50: > 20 µg/mL
U-87MG ATCC
  Activity: inactive
1A9 [9]
  Activity: inactive
A549
  EC50: > 20 µg/mL
MCF7
  EC50: > 20 µg/mL
